Source: ChEMBL document CHEMBL1127325, “Potent gastrin-releasing peptide (GRP) antagonists derived from GRP (19-27) with a C-terminal DPro psi [CH2NH]Phe-NH2 and N-terminal aromatic residues” (J Med Chem, 1994)
Calls of active or inactive are those of the source. No cut-off for these calls is given here. Where a SMILES comes first, the peptide text is derived from it. [ ]: non-standard residue; d: D form. The star is where a group is joined. dProψ(CH2NH)PheNH2 = NC(=O)[C@H](Cc1ccccc1)NC[C@H]1CCCN1*; Propanoyl(3-(4-MeO-Ph)) = COc1ccc(CCC(=O)*)cc1; Desaminotyrosyl = O=C(CCc1ccc(O)cc1)*; X8 = COc1cc(CCC(=O)*)cc(OC)c1OC; X5 = C[C@@H](C(=O)*)c1ccccc1; X6 = C[C@H](C(=O)*)c1ccccc1; X7 = CC(C)(CC(=O)*)c1ccccc1; X1 = CC(C)(C(=O)*)c1ccccc1

Assays:
[1] = target: T1, Gastrin-releasing peptide receptor (Mus musculus, UniProt P21729); test: The ability of the peptide to inhibit the binding of 50 pM [125I]gastrin releasing peptide to intact S-3T3 cells; assay type: cell-based
T1 sequence (P21729 whole entry): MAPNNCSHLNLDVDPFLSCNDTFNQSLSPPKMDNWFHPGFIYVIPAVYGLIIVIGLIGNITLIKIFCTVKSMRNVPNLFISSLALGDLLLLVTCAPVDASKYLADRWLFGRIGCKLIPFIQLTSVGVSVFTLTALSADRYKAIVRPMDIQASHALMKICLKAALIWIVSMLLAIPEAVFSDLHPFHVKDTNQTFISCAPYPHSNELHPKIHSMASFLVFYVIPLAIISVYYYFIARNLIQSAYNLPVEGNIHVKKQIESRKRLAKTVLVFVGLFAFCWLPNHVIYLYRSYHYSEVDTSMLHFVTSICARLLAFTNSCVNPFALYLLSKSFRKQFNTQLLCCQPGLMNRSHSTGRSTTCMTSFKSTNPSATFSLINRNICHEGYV
Outline: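 Serially diluted peptides overlaid in triplicate on quiescent Swiss 3T3 monolayers (about 10^5 cells) with 50 pM [125I]GRP in maintenance medium, 30 min at 37 °C. Monolayers washed three times with chilled medium, solubilized, radioactivity counted. IC50 values reported.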

[2] = target: Gastrin-releasing peptide receptor (Mus musculus) (UniProt P21729); test: Inhibition of 6 nM bombesin induced [3H]thymidine incorporation measured in swiss 3T3 cells using a mitogenicity assay; assay type: functional, cell-based
Chain of Gastrin-releasing peptide receptor (Mus musculus) (P21729 whole entry): as above
Outline: (§1)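 Density-arrested quiescent Swiss 3T3 monolayers treated in triplicate with test peptide (generally log dilutions) plus 6 nM bombesin for 18 h, then pulsed 2 h with 0.5 µCi [3H]thymidine per well. Cells washed with cold PBS, fixed in methanol/acetic acid, solubilized, scintillation counted. IC50 ± SEM over replicate trials; na means no activity at 10^-4 M.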

[3] = target: T1, Gastrin-releasing peptide receptor; test: Ability of peptide to inhibit binding of 10 pM [125I]gastrin releasing peptide to S-3T3 cell membrane.; assay type: cell-based
Outline: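 Swiss 3T3 membranes (10 µg protein) incubated in triplicate with 10 pM [125I]GRP(1-27) in HEPES-KOH pH 6.8 (20 mM) with EGTA, MgCl2, BSA and protease inhibitors, 60 min at 37 °C with shaking. Terminated by filtration through PEI-pretreated GF/B filters, gamma counted. Nonspecific binding taken with 10 nM unlabeled GRP(1-27). IC50 for half-maximal inhibition of specific binding by Hill plot analysis.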

[4] = test system: NIH3T3; test: Ability of the peptide to inhibit 6 nM bombesin induced [3H]thymidine incorporation was measured in swiss 3T3 cells using mitogenicity assay; na=Not active; assay type: functional, cell-based; conditions: Mus musculus; outline: as §1
[5] = test system: NIH3T3; test: The ability of the peptide to inhibit the binding of 50 pM [125I]gastrin releasing peptide to intact S-3T3 cells was measured; assay type: cell-based; conditions: Mus musculus
Outline: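 Quiescent, density-arrested Swiss 3T3 monolayers (about 10^5 cells) in maintenance medium. Serially diluted peptides were added in triplicate with [125I]GRP and incubated 37 °C, 30 min. Monolayers were washed three times with chilled medium, solubilized with detergent and counted. IC50 reported ± SEM.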

[6] = The ability of the peptide to inhibit the binding of 10 pM [125I]gastrin releasing peptide to S-3T3 cell membrane was measured; conditions: Mus musculus

| IC50 [1] [nM] | Activity [2] | IC50 [3] [nM] | Compound | Activity [4] | IC50 [5] [nM] | IC50 [6] [nM] |
| --- | --- | --- | --- | --- | --- | --- |
| 0.003 | 0.34 nM | 0.18 | CC(C)[C@H](NC(=O)[C@H](C)NC(=O)[C@H](Cc1c[nH]c2ccccc12)NC(=O)[C@H](Cc1c[nH]cn1)NC(=O)C(C)(C)c1ccccc1)C(=O)N[C@H](C)C(=O)N[C@@H](Cc1c[nH]cn1)C(=O)N1CCC[C@@H]1CN[C@@H](Cc1ccccc1)C(N)=O (X1-HWAV[dA]H-{dProψ(CH2NH)PheNH2}) |  |  |  |
| 60 |  | 140 | CC(NC(=O)[C@H](Cc1c[nH]c2ccccc12)NC(=O)[C@H](Cc1c[nH]cn1)NC(=O)CCc1ccccc1)C(=O)N[C@H](C(=O)NC(C)C(=O)N[C@@H](Cc1c[nH]cn1)C(=O)N1CCC[C@@H]1C(O)CC(=O)N[C@@H](Cc1ccccc1)C(N)=O)C(C)C (stereo in doubt) | inactive |  |  |
| 1 | 7e-08 | 1.3 | CC(C)[C@H](NC(=O)[C@H](C)NC(=O)[C@H](Cc1c[nH]c2ccccc12)NC(=O)[C@H](Cc1c[nH]cn1)NC(=O)[C@@H](C)c1ccccc1)C(=O)N[C@H](C)C(=O)N[C@@H](Cc1c[nH]cn1)C(=O)N1CCC[C@@H]1CN[C@@H](Cc1ccccc1)C(N)=O (X6-HWAV[dA]H-{dProψ(CH2NH)PheNH2}) |  |  |  |
|  | 0.3 nM |  | COc1ccc(CCC(=O)N[C@@H](Cc2c[nH]cn2)C(=O)N[C@@H](Cc2c[nH]c3ccccc23)C(=O)N[C@@H](C)C(=O)N[C@H](C(=O)N[C@H](C)C(=O)N[C@@H](Cc2c[nH]cn2)C(=O)N2CCC[C@@H]2CN[C@@H](Cc2ccccc2)C(N)=O)C(C)C)cc1 ({Propanoyl(3-(4-MeO-Ph))}-HWAV[dA]H-{dProψ(CH2NH)PheNH2}) |  | 10 | 0.47 |
| 0.001 | 1 nM | 0.22 | CC(NC(=O)[C@H](Cc1c[nH]c2ccccc12)NC(=O)[C@H](Cc1c[nH]cn1)NC(=O)CCc1ccccc1)C(=O)N[C@H](C(=O)NC(C)C(=O)N[C@@H](Cc1c[nH]cn1)C(=O)N1CCC[C@H]1CN[C@@H](Cc1ccccc1)C(N)=O)C(C)C (stereo in doubt) |  |  |  |
| 0.1 | 13 nM | 2 | CC(C)[C@H](NC(=O)[C@H](C)NC(=O)[C@H](Cc1c[nH]c2ccccc12)NC(=O)[C@H](Cc1c[nH]cn1)NC(=O)Cc1ccccc1N)C(=O)N[C@H](C)C(=O)N[C@@H](Cc1c[nH]cn1)C(=O)N1CCC[C@@H]1CN[C@@H](Cc1ccccc1)C(N)=O |  |  |  |
| 50 | 26 nM | 31 | CC(NC(=O)[C@H](Cc1c[nH]c2ccccc12)NC(=O)[C@H](Cc1c[nH]cn1)NC(=O)CCc1ccccc1)C(=O)N[C@H](C(=O)NC(C)C(=O)N[C@@H](Cc1c[nH]cn1)C(=O)N1CCC[C@H]1C(O)CC(=O)N[C@@H](Cc1ccccc1)C(N)=O)C(C)C (stereo in doubt) |  |  |  |
| 0.1 | 6 nM | 73 | CC(C)CC(NC(=O)[C@H](Cc1c[nH]cn1)NC(=O)C(C)NC(=O)[C@@H](NC(=O)C(C)NC(=O)[C@H](Cc1c[nH]c2ccccc12)NC(=O)[C@H](Cc1c[nH]cn1)NC(=O)CCc1ccccc1)C(C)C)C(O)CC(=O)N[C@@H](Cc1ccccc1)C(N)=O (stereo in doubt) |  |  |  |
| 0.03 | 0.2 nM | 0.049 | CC(C)[C@H](NC(=O)[C@H](C)NC(=O)[C@H](Cc1c[nH]c2ccccc12)NC(=O)[C@H](Cc1c[nH]cn1)NC(=O)C1C[C@@H]1c1ccccc1)C(=O)N[C@H](C)C(=O)N[C@@H](Cc1c[nH]cn1)C(=O)N1CCC[C@@H]1CN[C@@H](Cc1ccccc1)C(N)=O (stereo partly specified) |  |  |  |
| 10 | 18 nM | 1.2 | CC(C)[C@H](NC(=O)[C@H](C)NC(=O)[C@H](Cc1c[nH]c2ccccc12)NC(=O)[C@H](Cc1c[nH]cn1)NC(=O)CC(C)(C)c1ccccc1)C(=O)N[C@H](C)C(=O)N[C@@H](Cc1c[nH]cn1)C(=O)N1CCC[C@@H]1CN[C@@H](Cc1ccccc1)C(N)=O (X7-HWAV[dA]H-{dProψ(CH2NH)PheNH2}) |  |  |  |
| 10 | 50 nM | 56 | CC(NC(=O)[C@H](Cc1c[nH]c2ccccc12)NC(=O)[C@H](Cc1cccs1)NC(=O)CCc1ccccc1)C(=O)N[C@H](C(=O)NC(C)C(=O)N[C@@H](Cc1c[nH]cn1)C(=O)N1CCC[C@H]1CN[C@@H](Cc1ccccc1)C(N)=O)C(C)C (stereo in doubt) |  |  |  |
| 0.05 |  | 0.23 | CC(C)[C@H](NC(=O)[C@H](C)NC(=O)[C@H](Cc1c[nH]c2ccccc12)NC(=O)[C@H](Cc1cnc[nH]1)NC(=O)CCc1ccc(O)cc1)C(=O)N[C@H](C)C(=O)N[C@@H](Cc1cnc[nH]1)C(=O)N1CCC[C@@H]1CN[C@@H](Cc1ccccc1)C(N)=O (Desaminotyrosyl-HWAV[dA]H-{dProψ(CH2NH)PheNH2}) |  |  |  |
| 30 | 0.9 nM | 0.95 | CC(C)[C@H](NC(=O)[C@H](C)NC(=O)[C@H](Cc1c[nH]c2ccccc12)NC(=O)[C@H](Cc1c[nH]cn1)NC(=O)[C@H](C)c1ccccc1)C(=O)N[C@H](C)C(=O)N[C@@H](Cc1c[nH]cn1)C(=O)N1CCC[C@@H]1CN[C@@H](Cc1ccccc1)C(N)=O (X5-HWAV[dA]H-{dProψ(CH2NH)PheNH2}) |  |  |  |

| Compound | IC50 [1] [nM] | Activity [2] | IC50 [3] [nM] | Activity [4] | IC50 [5] [nM] | IC50 [6] [nM] |
| --- | --- | --- | --- | --- | --- | --- |
| COc1cc(CCC(=O)N[C@@H](Cc2c[nH]cn2)C(=O)N[C@@H](Cc2c[nH]c3ccccc23)C(=O)N[C@@H](C)C(=O)N[C@H](C(=O)N[C@H](C)C(=O)N[C@@H](Cc2c[nH]cn2)C(=O)N2CCC[C@@H]2CN[C@@H](Cc2ccccc2)C(N)=O)C(C)C)cc(OC)c1OC (X8-HWAV[dA]H-{dProψ(CH2NH)PheNH2}) |  | 0.3 nM |  |  | 0.001 | 0.46 |
